Series [1] relates to DU-145 cells. Nature of the series: WST-1 assay for cell viability and cytotoxicity. Type of series: cell-based, human. The conditions noted are these: 23.4 mmol/l, 4 day incubation, read up to 8 h, P≤0.01. Background: Tetrazolium dyes change colour on reduction, which living cells bring about.
The test system of series [2] is PC-3 cells. Nature of the series: WST-1 assay for cell viability and cytotoxicity. Type of series: cell-based, human. The conditions noted are these: 23.4 mmol/l, 4 day incubation, read up to 8 h, P≤0.01.
Series [3] in a line: Plasma stability. Type of series: in vitro ADME. The settings on record: over 2 h. Summed up:
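Human plasma was spiked with test compound and incubated separately at 25 and 37°C. Drug levels were measured over 120 min.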

Series [4] in a line: Plasma pharmacokinetics and bioavailability after intravenous and oral dosing. Type of series: in vivo. The settings on record: mouse, other: oral gavage and intravenous bolus. Put shortly: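 Mice were dosed by intravenous bolus or oral gavage, with plasma sampled over 24 h and one sacrifice per time point. Plasma was protein-precipitated with acetonitrile/methanol, evaporated and reconstituted in 0.1% acetic acid. Quantitation was by C18 UHPLC–tandem MS with heated ESI and positive-mode SRM (240.100→110.054), against spiked mouse plasma calibrants. Half-life was taken from concentration–time profiles.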

A short description of series [5]: Tissue levels. The settings on record: mouse heart, liver, kidney, brain; up to 24 h; i.v. and oral. Type of series: in vivo. Summed up: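 After intravenous or oral dosing, liver, kidney, heart and brain were collected at sacrifice. Tissue was homogenised in ice-cold 0.1% acetic acid (10 ml/g) and centrifuged. Acetonitrile/methanol was added to the supernatant, followed by vortexing, centrifugation, evaporation and reconstitution in 0.1% acetic acid. Samples were quantified by LC–MS/MS (SRM 240.100→110.054) against spiked blank-tissue calibrants.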

A short description of series [6]: Acute toxicity, oral up and down procedure. Type of series: in vivo, mouse. The settings on record: 2000 mg/kg, monitored 48 h, repeated twice on other animals.
Series [7] in a line: Dose-response: serum markers of organ function. Type of series: in vivo, mouse. Summed up: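 Mice were dosed intravenously with vehicle or 50, 100 or 200 mg/kg test compound (six per group). They were euthanised by CO2 with cervical dislocation at 6 or 18 h, and blood and tissue were collected. Serum AST, GGT, CRP and troponin I were measured by colorimetric assays to assess liver, kidney and heart function. Tissues were examined for gross pathology.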

The test system of series [8] is DU-145 prostate carcinoma cells. Kind of series: DU-145 xenografts in athymic nude mice. Format: in vivo, mouse. The settings on record: 30 days.
Where [9] appears, read: intravenous 50, 100 or 200 mg/kg, 6 or 18 h.

One may read the half-life as the time needed for the level to fall by half in the phase considered. `C[C@@H]1C[C@@H](n2cnc(C(N)=O)c2N)[C@H](O)[C@H]1O` [ICA-1s, 5-amino-1-((1R,2S,3S,4R)-2,3-dihydroxy-4-methylcyclopentyl)-1H-imidazole-4-carboxamide]: the “in-vitro cytotoxicity (WST-1, absorbance at 450 nm)” value in series [1] was “significant cytotoxicity”. For the same compound, the “in-vitro cytotoxicity (WST-1, absorbance at 450 nm)” value in series [2] is listed as “significant cytotoxicity”. Further, in series [3] (25°C (ambient)), the “stability in human plasma” value is recorded as “stable”. Also, the “stability in human plasma” value in series [3] (37°C) was “stable”. The half-life in series [4] is 342 min. In series [5], the “accumulation in major organs (tissue levels)” value is given as “did not appear to indicate accumulation”. The “acute toxicity outcome at highest dose of the UDP” value in series [6] is listed as “survived with no observable adverse reaction”. In addition, in series [7] (intravenous 200 mg/kg, 6 h after treatment, P=0.033), the “serum CRP versus control” value is “significant rise”. Moreover, in series [7] (setting [9]), the “serum AST versus control” value is reported as “no significant difference”, the “serum GGT versus control” value is recorded as “no significant difference” and the “serum troponin I versus control” value is listed as “no significant difference”. In series [7] (intravenous 50, 100 or 200 mg/kg, 6 or 18 h, other than 200 mg/kg at 6 h), the “serum CRP versus control, all other readings” value was “no significant difference”. The “average tumor size of treated xenografts” value in series [8] (100 mg/kg subcutaneous daily, untreated 156.4 mm^2) was 76.8 mm^2. Moreover, the “tumor growth rate relative to untreated tumors” value in series [8] (DU-145 xenografts, treated vs untreated) is “almost half the rate”.

These data come from publication PMC6287896 (Anti-Cancer Drugs, 2018).
